Screens as filed in PubChem.
In the library only some 3% were active in any assay of this set; here they are far more common.
SENP6 inh: blocks the human protease SENP6; Recombinant SENP6 catalytic domain, aminoluciferin luminescence; inhibition, % at 10 µM; 330,000 tested, 1.8% active; Q9GZR1;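 active = inhibition above about 50% at the single tested dose, limit read from the data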
SENP7 inh: inhibitors of human SENP7 protease; Q9BQF6; recombinant SENP7, Z-RLRGG-aminoluciferin luminescence, 40 min; inhibition, % at 5 µM; 330,000 tested, 1.5% active; AID 434973;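 active = inhibition above about 50% at the single test dose, limit read from the data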
Target sequence (Q9BQF6 706-1050 limits assumed): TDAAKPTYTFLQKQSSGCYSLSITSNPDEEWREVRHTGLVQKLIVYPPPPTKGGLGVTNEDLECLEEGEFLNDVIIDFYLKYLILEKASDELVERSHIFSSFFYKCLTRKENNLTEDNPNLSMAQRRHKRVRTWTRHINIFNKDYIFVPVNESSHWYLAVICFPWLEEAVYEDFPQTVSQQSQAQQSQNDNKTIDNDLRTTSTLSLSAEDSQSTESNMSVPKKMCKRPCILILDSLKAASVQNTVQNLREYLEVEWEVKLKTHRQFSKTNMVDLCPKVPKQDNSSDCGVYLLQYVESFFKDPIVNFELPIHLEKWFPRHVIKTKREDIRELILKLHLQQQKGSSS
UBC13 inh: human UBC13 polyubiquitination inhibition. P61088. UBC13 polyubiquitin chain formation, TR-FRET. inhibition, % at 20 µM. 330,000 tested, 0.47% active; in the data active = inhibition above about 45%, passing the limit was not always enough
Target sequence (P61088 whole entry, looked up): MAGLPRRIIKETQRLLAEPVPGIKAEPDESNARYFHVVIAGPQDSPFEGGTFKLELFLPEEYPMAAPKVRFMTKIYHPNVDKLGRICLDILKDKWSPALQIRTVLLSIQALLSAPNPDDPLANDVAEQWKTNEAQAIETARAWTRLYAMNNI
SENP8 block-1: SENP8 (human) protease inhibition | inhibition, % at 20 µM | 360,000 tested, 0.64% active | recombinant SENP8, Nedd8 substrate fluorescence | AID 602440; in the data active = inhibition mostly above about 40%, no sharp cut-off; inactive = mostly below about 27%
Apaf-1 inh: human Apaf-1 inhibition. O14727. reconstituted apoptosome caspase-3 activity, DEVD-Rh110 fluorescence. inhibition, % at 20 µM. 330,000 tested, 0.71% active. AID 489030; active = inhibition of at least 40% at 20 µM
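Material: cell-free apoptosome with Apaf-1, procaspase-3 and caspase-9; Buffer or medium: Hepes pH 7.5 with detergent and BSA; Reagent: cytochrome c trigger plus (Z-DEVD)2-Rh110 caspase-3 substrate; Times: compound with Apaf-1, dATP, procaspase-3 30 min, then 50 min reaction, room temperature; Technique: Rh110 fluorescence intensity.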
SENP8 block-2: SENP8 protease inhibition; purified SENP8, Z-RLRGG-aminoluciferin cleavage, luminescence; inhibition, % at 10 µM; 330,000 tested, 1.2% active; Q96LD8; in the data active = inhibition above about 50%
SENP8 conf: confirmation of human SENP8 protease inhibitors | Recombinant SENP8, Z-RLRGG-aminoluciferin luminescence, 60 min | AID 488912 | inhibition, % at 12.5 µM | 6,200 tested, 40% active | shares compounds with SENP7 inh;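 active = mean inhibition across replicates above about 50%, limit read from the data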
SENP6 conf: confirmation of human SENP6 protease inhibitors; inhibition, % at 12.5 µM; 6,200 tested, 58% active; shares compounds with SENP7 inh; recombinant SENP6, Z-RLRGG-aminoluciferin luminescence
SENP7 conf: confirmation of human SENP7 protease inhibitors | shares compounds with SENP7 inh | recombinant SENP7, Z-RLRGG-aminoluciferin luminescence, 40 min | inhibition, % at 12.5 µM | 6,200 tested, 69% active | AID 488917
Casp3 select: selectivity test for SENP inhibitors: human caspase-3 inhibition | shares compounds with SENP7 inh | purified caspase-3, Z-DEVD-aminoluciferin luminescence, 60 min | inhibition, % at 12.5 µM | 6,200 tested, 60% active | AID 488918;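 active = mean inhibition above about 50%, limit read from the data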
SENP luc ctr: counter-screen for SENP inhibitors: luminescence interference. shares compounds with SENP7 inh. Pre-incubated SENP8/Z-RLRGG-aminoluciferin, luciferase luminescence interference. inhibition, % at 12.5 µM. 6,200 tested, 39% active;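 active = mean inhibition above about 50% when retested at one dose, limit read from the data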
Of the large screens only hits and unclear results are named; the others gave an inactive call (follow-up assays come after a bar, where shown).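 The calls were made as follows, unless noted: active = mean inhibition above about 50% in the one-dose retest (limit read from the data); inactive = the rest.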

COc1ccc(/C=N/NC(=O)c2ccc[nH]2)cc1	SENP6 inh 79, SENP7 inh 88, SENP8 block-2 77 | SENP8 conf 75 | SENP6 conf 74 | SENP7 conf 95 | Casp3 select 92 | SENP luc ctr 84
CN1CCN(C(=O)C2=NOC3(C2)C(=O)Nc2ccccc23)CC1 (stereo not given)	none (no result: SENP6 inh, SENP7 inh, UBC13 inh, Apaf-1 inh, SENP8 block-2)
Cc1ccc(S(=O)(=O)N2[C@@H](CO)CO[C@H]2CC(=O)c2ccc(F)cc2)cc1	none (no result: SENP6 inh, SENP7 inh, UBC13 inh, Apaf-1 inh, SENP8 block-2)
COc1ccc2cc(C(=O)N3CCc4ccccc43)[nH]c2c1	SENP6 inh 86, SENP7 inh 93, SENP8 block-2 53 | SENP8 conf inactive | SENP6 conf inactive | SENP7 conf inactive | Casp3 select inactive | SENP luc ctr inactive
COc1ccc2c(CC(=O)OCC(=O)N3CCc4ccccc43)coc2c1	none
CSc1nsc(N/N=C/c2ccc3c(c2)OCO3)c1C#N	SENP7 inh 53 | SENP8 conf inactive | SENP6 conf inactive | SENP7 conf inactive | Casp3 select inactive | SENP luc ctr inactive
O=C(CCCN1C(=O)/C(=C/c2cccc(Br)c2)SC1=S)N1CCOCC1	SENP6 inh 64.1 | SENP8 conf inactive | SENP6 conf 58.3 | SENP7 conf 65.2 | Casp3 select inactive | SENP luc ctr inactive
Fc1cccc(/C=N/N=C/c2cccc(F)c2)c1	none
CCCOc1cc(N)ccc1C(=O)OCCN(CC)CC	none
COC(=O)[C@H]1C[C@H](OC(=O)NCc2ccccc2F)[C@@]2(O)CN(S(=O)(=O)c3ccc(C)cc3)CC2[C@H]1C(=O)OC (stereo not given in full)	none (no result: SENP6 inh, SENP7 inh, UBC13 inh, Apaf-1 inh, SENP8 block-2)
CCc1sc(C(=O)N2CCc3ccccc32)cc1C	SENP6 inh 96, SENP7 inh 97, SENP8 block-2 93 | SENP8 conf 96 | SENP6 conf 97 | SENP7 conf 102 | Casp3 select 95 | SENP luc ctr 86
Cc1ccccc1NC(=O)/C=C/c1cccs1	SENP7 inh 63 | SENP8 conf 52 | SENP6 conf 51 | SENP7 conf 86 | Casp3 select 80 | SENP luc ctr 70
COc1cccc(C=Nc2ccc(N3CCOCC3)cc2)c1O	none
CN(C)c1ccc(/C=C(\C#N)c2ccccc2)cc1	none (no result: SENP6 inh, SENP7 inh, UBC13 inh, Apaf-1 inh, SENP8 block-2)
Cc1c(C(=O)Nc2nccs2)oc2ccc(F)cc12	none
CC1(c2nc3ccccc3[nH]2)CCC(=O)N1Cc1cccs1 (stereo not given)	none (no result: SENP6 inh, SENP7 inh, UBC13 inh, Apaf-1 inh, SENP8 block-2)
Cc1ccc(-c2csc(/C(C#N)=C/Nc3ccc4c(c3)OCCO4)n2)cc1	none
COc1ccc(N2C(=O)c3ccccc3NC(=O)C2C(=O)Nc2ccc3c(c2)OCCO3)cc1 (stereo not given)	none (no result: SENP6 inh, SENP7 inh, UBC13 inh, Apaf-1 inh, SENP8 block-2)
Cc1ccc(C)c(NC(=S)Nc2cccc3cnccc23)c1	SENP6 inh 78.5, SENP7 inh 53.6, Apaf-1 inh 95.7, SENP8 block-2 76.5 | SENP8 conf inactive | SENP6 conf inactive | SENP7 conf inactive | Casp3 select inactive | SENP luc ctr inactive
c1ccc(-c2noc(C3CCCCC3)n2)nc1	SENP6 inh 59, SENP7 inh 55 | SENP8 conf inactive | SENP6 conf 50 | SENP7 conf 83 | Casp3 select 79 | SENP luc ctr inactive
CC(=O)Nc1ccc(-c2ccnc3c2CC(C)(C(=O)NCc2ccco2)O3)cc1 (stereo not given)	none (no result: SENP6 inh, SENP7 inh, UBC13 inh, Apaf-1 inh, SENP8 block-2)
COC(=O)C1=CN(c2ccc(OC)cc2OC)C(N)=C(C#N)C1c1cccc([N+](=O)[O-])c1 (stereo not given)	none (no result: SENP6 inh, SENP7 inh, UBC13 inh, Apaf-1 inh, SENP8 block-2)
